# In ChEMBL document CHEMBL1811918, “Sesquiterpene and norsesquiterpene derivatives from Sanicula lamelligera and their biological evaluation” (J Nat Prod, 2011):
# Residues, ends and D or L forms follow the SMILES beside them. *: point of attachment. Cbz = O=C(OCc1ccccc1)*
# Experiments:
# RAW264.7 = experiment: Antiinflammatory against mouse RAW264.7 cells assessed as inhibition of LPS-induced nitric oxide production; assay type: functional, cell-based
# How it was run: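 Nitric oxide production was measured in LPS-stimulated RAW 264.7 macrophages, with DMSO wells as negative control and MG-132 as positive control. IC50 was derived.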
# [1] = Cytotoxicity against human C8166 cells after 3 days by MTT assay; assay type: cell-based
# How it was run: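 C8166 cells were seeded in triplicate with or without a concentration series and held at 37 C for 3 days, with compound-free wells as negative control. Viable cells were quantified by MTT absorbance at 595/630 nm. CC50, the 50% reduction in viable cells, was taken from the dose–response curve.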
# [2] = test system: Human immunodeficiency virus 1; experiment: Antiviral activity against Human immunodeficiency virus 1 3B infected in human C8166 cells assessed as numbers of syncytia after 3 days by syncytium counting; settings: C8166, 72 h
# HL-60 = experiment: Cytostatic activity against human HL60 cells after […] by MTT assay; assay type: functional, cell-based
# How it was run: (§1)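 MTT viability in human tumor lines exposed to a concentration series for 48 h. Adherent cells were allowed to attach for 12 h before dosing. Suspension cells were seeded immediately before dosing at (1–2) × 10^5 cells/mL. DMSO wells served as negative control and DDP (cisplatin) as positive control. IC50 was calculated from viability.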
# SW480 = experiment: Cytostatic activity against human SW480 cells after […] by MTT assay; assay type: functional, cell-based; how it was run: as §1
# SMMC-7721 = experiment: Cytostatic activity against human SMMC7721 cells after […] by MTT assay; assay type: functional, cell-based; how it was run: as §1
# MCF7 = experiment: Cytostatic activity against human MCF7 cells after […] by MTT assay; assay type: functional, cell-based; how it was run: as §1
# A549 = experiment: Cytostatic activity against human A549 cells after […] by MTT assay; assay type: functional, cell-based; how it was run: as §1
# [3] = Therapeutic index, ratio of CC50 for human C8166 cells to EC50 for Human immunodeficiency virus 1 3B infected in human C8166 cells; assay type: cell-based; settings: read-out: Ratio CC50/EC50
# How it was run: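 Ratio of CC50 (MTT viability of uninfected C8166 cells, 3 days, 37 C) to EC50 (syncytium counts in HIV-1 IIIB-infected C8166 cells, 3 days, 37 C).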
# [4] = test system: Human immunodeficiency virus 1; experiment: Antiviral activity against Human immunodeficiency virus 1 3B infected in human C8166 cells assessed as numbers of syncytia after 3 days by MTT assay; assay type: functional, organism-based; settings: C8166, 72 h
# How it was run: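 Compounds at various concentrations were added to C8166 cells (8 × 10^5/mL) infected with HIV-1 IIIB and incubated at 37 C for 3 days. The cytopathic effect was scored by counting syncytia, with AZT as positive control. EC50 came from the percentage of syncytial cells relative to the infected untreated control.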
Compound,IC50 (RAW264.7),CC50 at 72 h [1],EC50 [2],IC50 (HL-60),IC50 (SW480),IC50 (SMMC-7721),IC50 (MCF7),IC50 (A549),selectivity ratio [3],EC50 [4]
CC(C)(O)[C@H]1C[C@H]2[C@H](CC[C@@]2(C)O)[C@](C)(O)C[C@@H]1O [SANICULAMOID C],> 64.4 µM,> 368 µM,> 368 µM,> 64.4 µM,> 64.4 µM,> 64.4 µM,> 64.4 µM,> 64.4 µM,,
CC(=O)/C=C/[C@@]1(O)C(C)=CC(=O)CC1(C)C,> 64.4 µM,> 450 µM,> 450 µM,> 64.4 µM,> 64.4 µM,> 64.4 µM,> 64.4 µM,> 64.4 µM,,
CC(C)[C@H]1CC[C@@]2(C)[C@@H]1[C@@H]1O[C@]1(CO)CC[C@@H]2O [SANICULAMOID B],> 64.4 µM,358 µM,126 µM,> 64.4 µM,> 64.4 µM,> 64.4 µM,> 64.4 µM,> 64.4 µM,2.9,
C=C1CC[C@H](O)[C@@]2(C)CC[C@@H]([C@@H](O)C(C)C)[C@H]12,> 64.4 µM,398 µM,167 µM,> 64.4 µM,> 64.4 µM,> 64.4 µM,> 64.4 µM,> 64.4 µM,2.4,
CC(C)C[C@@H](C=O)NC(=O)[C@H](CC(C)C)NC(=O)[C@H](CC(C)C)NC(=O)OCc1ccccc1 [MG-132] (Cbz-Leu-Leu-Leu-aldehyde),0.439 µM,,,,,,,,,
C=C1CC[C@@H](O)[C@]2(C)CC[C@H](CC(C)(C)O)[C@@H]12,> 64.4 µM,> 420 µM,> 420 µM,> 64.4 µM,> 64.4 µM,> 64.4 µM,> 64.4 µM,> 64.4 µM,,
CC(C)[C@H]1CC[C@@]2(C)[C@@H]1[C@H]1O[C@@H]2CC[C@@H]1C(=O)O [SANICULAMOID A1],> 64.4 µM,195 µM,162 µM,> 64.4 µM,> 64.4 µM,> 64.4 µM,> 64.4 µM,> 64.4 µM,1.2,
C=C1CC[C@H]2[C@@H]([C@@H]3[C@@H]1CC[C@@]3(C)O)C2(C)C,> 64.4 µM,170 µM,104 µM,> 64.4 µM,> 64.4 µM,> 64.4 µM,> 64.4 µM,> 64.4 µM,1.6,
C=C1CC[C@@H](O)[C@@]2(C)CC[C@H](C(C)C)[C@@H](O)[C@H]12,28.1 µM,68.1 µM,31.9 µM,31.1 µM,37 µM,32.4 µM,35.3 µM,41.6 µM,2.1,
CC(C)C1=C[C@@H]2[C@H](CC[C@@]2(C)O)[C@@](C)(O)CC1 [GUAIANEDIOL],> 64.4 µM,> 420 µM,> 420 µM,> 64.4 µM,> 64.4 µM,> 64.4 µM,> 64.4 µM,> 64.4 µM,,
Cc1cn([C@H]2C[C@H](N=[N+]=[N-])[C@@H](CO)O2)c(=O)[nH]c1=O [ZIDOVUDINE],,4070 µM,,,,,,,214000,0.0045 µM
C=C1CC[C@@H](O)[C@]2(C)CC[C@@](O)(C(C)C)C[C@@H]12,> 64.4 µM,> 420 µM,> 420 µM,> 64.4 µM,> 64.4 µM,> 64.4 µM,> 64.4 µM,> 64.4 µM,,
C=C(C)[C@@H]1CC[C@@]2(C)[C@H](O)CC[C@@](C)(O)[C@@H]2C1 [CYPERUSOL C],> 64.4 µM,> 420 µM,150 µM,> 64.4 µM,> 64.4 µM,> 64.4 µM,> 64.4 µM,> 64.4 µM,> 2.8,
CC(=O)CC[C@@H](C(C)C)[C@@H]1[C@H]2CCC(=O)[C@H]21 [SANICULAMOID D],> 64.4 µM,> 450 µM,196 µM,> 64.4 µM,> 64.4 µM,> 64.4 µM,> 64.4 µM,> 64.4 µM,> 2.3,
C[C@H](/C=C/[C@]12O[C@@]1(C)C[C@@H](O)CC2(C)C)O[C@@H]1O[C@H](CO)[C@@H](O)[C@H](O)[C@H]1O [PHLOMUROSIDE],> 64.4 µM,> 258 µM,> 258 µM,> 64.4 µM,> 64.4 µM,> 64.4 µM,> 64.4 µM,> 64.4 µM,,
CC(=O)C=C=C1C(C)(C)C[C@H](O)C[C@@]1(C)O[C@@H]1O[C@H](CO)[C@@H](O)[C@H](O)[C@H]1O [CITROSIDE B],> 64.4 µM,> 259 µM,> 259 µM,> 64.4 µM,> 64.4 µM,> 64.4 µM,> 64.4 µM,> 64.4 µM,,
